From ChEMBL document CHEMBL3396946, “Design, synthesis and pharmacological evaluation of N-[4-(4-(alkyl/aryl/heteroaryl)-piperazin-1-yl)-phenyl]-carbamic acid ethyl ester derivatives as novel anticonvulsant agents” (Bioorg Med Chem Lett, 2015)
Activity calls are given as the source filed them. No cut-off for these calls is given here.

Legend:
[1] = test system: Mus musculus; experiment: Anticonvulsant activity in intraperitoneally dosed Swiss albino mouse assessed as reduction in electrical stimulus-induced seizures after 4 hrs by maximal electroshock seizure test; type: functional
Outline: (§1)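 Adult male Swiss albino mice; test agents given i.p. at 30, 100 and 300 mg/kg, with animals examined 0.5 h and 4.0 h after injection. Value is the minimal dose protecting half or more of the mice; a dash means no activity at 300 mg/kg.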

[2] = test system: Mus musculus; experiment: Anticonvulsant activity in intraperitoneally dosed Swiss albino mouse assessed as reduction in clonic seizures after 4 hrs by subcutaneous pentylenetetrazole seizure test; type: functional; outline: as §1
[3] = Neurological toxicity in intraperitoneally dosed Swiss albino mouse assessed as motor impairment after 0.5 hrs by rotarod test; type: organism-based; conditions: in vivo, ip, read-out: MTD50
[4] = Neurological toxicity in intraperitoneally dosed Swiss albino mouse assessed as motor impairment after 4 hrs by rotarod test; type: organism-based; conditions: in vivo, ip, read-out: MTD50
[5] = test system: Mus musculus; experiment: Anticonvulsant activity in Swiss albino mouse assessed as reduction in electrical stimulus-induced seizures at 300 mg/kg, ip after 0.5 hrs by maximal electroshock seizure test; type: functional, organism-based; parameters: dose 300 mg/kg; outline: as §1
[6] = test system: Mus musculus; experiment: Anticonvulsant activity in Swiss albino mouse assessed as reduction in clonic seizures at 300 mg/kg, ip after 0.5 hrs by subcutaneous pentylenetetrazole seizure test; type: functional, organism-based; parameters: dose 300 mg/kg; outline: as §1
[7] = test system: Mus musculus; experiment: Anticonvulsant activity in intraperitoneally dosed Swiss albino mouse assessed as reduction in electrical stimulus-induced seizures after 0.5 hrs by maximal electroshock seizure test; type: functional; outline: as §1
[8] = test system: Mus musculus; experiment: Anticonvulsant activity in Swiss albino mouse assessed as reduction in clonic seizures at 300 mg/kg, ip after 4 hrs by subcutaneous pentylenetetrazole seizure test; type: functional, organism-based; parameters: dose 300 mg/kg; outline: as §1
[9] = test system: Mus musculus; experiment: Neurological toxicity in Swiss albino mouse assessed as motor impairment at 300 mg/kg, ip after 0.5 hrs by rotarod test; type: organism-based; parameters: dose 300 mg/kg, route intraperitoneal; conditions: in vivo
Outline: (§2)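 Adult male Swiss albino mice dosed i.p. at 30, 100 and 300 mg/kg, examined at 0.5 h and 4.0 h. Neurotoxicity is scored as failure to hold onto the rotating rod, with three successive trials. Value is the minimal dose active in half or more of the mice.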

[10] = test system: Mus musculus; experiment: Neurological toxicity in Swiss albino mouse assessed as motor impairment at 300 mg/kg, ip after 4 hrs by rotarod test; type: organism-based; parameters: dose 300 mg/kg, route intraperitoneal; conditions: in vivo; outline: as §2
[11] = test system: Mus musculus; experiment: Toxicity in Swiss albino mouse assessed as induction of death following tonic extension at 300 mg/kg, ip after 0.5 hrs during maximal electroshock seizure test; type: organism-based; parameters: dose 300 mg/kg, route intraperitoneal; conditions: in vivo
[12] = test system: Mus musculus; experiment: Anticonvulsant activity in Swiss albino mouse assessed as reduction in electrical stimulus-induced seizures at 300 mg/kg, ip after 4 hrs by maximal electroshock seizure test; type: functional, organism-based; parameters: dose 300 mg/kg; outline: as §1
[13] = test system: Mus musculus; experiment: Anticonvulsant activity in intraperitoneally dosed Swiss albino mouse assessed as reduction in clonic seizures after 0.5 hrs by subcutaneous pentylenetetrazole seizure test; type: functional; outline: as §1
[14] = test system: Mus musculus; experiment: Toxicity in Swiss albino mouse assessed as induction of sedation at 100 mg/kg, ip after 0.5 hrs during maximal electroshock seizure test; type: organism-based; parameters: dose 100 mg/kg, route intraperitoneal; conditions: in vivo
[15] = test system: Mus musculus; experiment: Toxicity in Swiss albino mouse assessed as induction of sedation at 300 mg/kg, ip after 0.5 hrs during subcutaneous pentylenetetrazole seizure test; type: organism-based; parameters: dose 300 mg/kg
[16] = test system: Mus musculus; experiment: (§3) Anticonvulsant activity in Swiss albino mouse model of pentylenetetrazole-induced kindling related chronic epilepsy assessed as reduction in incidence and seizure severity score by at 30 mg/kg, ip administered daily for 5 weeks followed by injection of 30 mg/kg, ip PTZ on every alternate day till full kindling development; type: functional, organism-based
Outline: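 Adult Swiss albino male mice, randomised to seven groups (n = 8; PTZ group n = 9). Test drug given i.p. over 35 days, with PTZ 30 mg/kg i.p. on alternate days for 5 weeks. Seizures scored visually each week. Mean score ± SEM compared by ANOVA with Tukey's test.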

[17] = test system: Mus musculus; experiment: as §3, with “in” for “in incidence and”, “at 5” for “at 30”; type: functional, organism-based
Outline: (§4)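 Adult male Swiss albino mice are randomised into seven groups (n = 8; n = 9 for PTZ-only). Treatment is i.p. for 35 days. PTZ is given at 30 mg/kg i.p. on alternate days for 5 weeks. Control mice receive saline; phenobarbital 30 mg/kg i.p. is the reference. Seizure score is rated visually each week. Data are mean ± SEM, ANOVA with Tukey's test.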

[18] = test system: Mus musculus; experiment: as §3, with “reduction in seizure severity” for “reduction in incidence and seizure severity”, “by at 10 to 30 mg/kg,” for “by at 30 mg/kg,”; type: functional, organism-based; outline: as §4
[19] = test system: Mus musculus; experiment: (§5) Reduction in MDA level in brain of Swiss albino mouse model of pentylenetetrazole-induced kindling related chronic epilepsy at 5 to 30 mg/kg, ip administered daily for 5 weeks followed by injection of 30 mg/kg, ip PTZ on every alternate day till full kindling development by spectrophotometry; type: functional, organism-based
Outline: (§6)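 PTZ-kindled mice (30 mg/kg i.p. on alternate days for 5 weeks) receive i.p. treatment (5, 10, 20, 30 mg/kg) for 35 days. At the end, mice are killed under ether and brains stored at -20 °C for up to 10 h. Readouts are GSH (µg/g wet tissue), MDA (nmol/µg protein), GSH-Px (U/g protein) and NO (µmol/g protein). n = 8 per group (PTZ group n = 6); mean ± SEM, ANOVA with Tukey's test.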

[20] = test system: Mus musculus; experiment: as §5, with “Increase” for “Reduction”, “GSH” for “MDA”, “Ellman's reagent based assay” for “spectrophotometry”; type: functional, organism-based; outline: as §6
[21] = test system: Mus musculus; experiment: Increase in GSH-Px level in brain of Swiss albino mouse model of pentylenetetrazole-induced kindling related chronic epilepsy at 5 to 30 mg/kg, ip administered daily for 5 weeks followed by injection of 30 mg/kg, ip PTZ on every alternate day till full kindling development; type: functional, organism-based; outline: as §6
[22] = test system: Mus musculus; experiment: as §5, with “in nitric oxide” for “in MDA”, “at 10” for “at 5”, “by Griess reagent based assay” for “by spectrophotometry”; type: functional, organism-based; outline: as §6
[23] = test system: Mus musculus; experiment: as §5, with “nitric oxide” for “MDA”, “5” for “5 to 30”, “Griess reagent based assay” for “spectrophotometry”; type: functional, organism-based; outline: as §6
[24] = test system: Mus musculus; experiment: Toxicity in Swiss albino mouse assessed as induction of myoclonic jerks at 100 mg/kg, ip after 0.5 hrs during subcutaneous pentylenetetrazole seizure test; type: organism-based; parameters: dose 100 mg/kg
[25] = test system: Mus musculus; experiment: Toxicity in Swiss albino mouse assessed as induction of myoclonic jerks at 300 mg/kg, ip after 0.5 hrs during subcutaneous pentylenetetrazole seizure test; type: organism-based; parameters: dose 300 mg/kg
[26] = test system: Mus musculus; experiment: Toxicity in Swiss albino mouse assessed as induction of myoclonic jerks at 100 mg/kg, ip after 4 hrs during subcutaneous pentylenetetrazole seizure test; type: organism-based; parameters: dose 100 mg/kg
[27] = test system: Mus musculus; experiment: Toxicity in Swiss albino mouse assessed as induction of death following tonic extension at 300 mg/kg, ip after 4 hrs during maximal electroshock seizure test; type: organism-based; parameters: dose 300 mg/kg, route intraperitoneal; conditions: in vivo

| Structure (SMILES) | MED50 [1] [mg/kg] | MED50 [2] [mg/kg] | Activity [5] | Activity [6] | MED50 [7] [mg/kg] | Activity [8] | Activity [9] | Activity [10] | Activity [12] | MED50 [13] [mg/kg] | further results |
| --- | --- | --- | --- | --- | --- | --- | --- | --- | --- | --- | --- |
| CCOC(=O)Nc1ccc(N2CCN(C(=O)c3ccccc3)CC2)cc1 | 100 | 300 | inactive | inactive |  |  |  |  |  |  | TD50 at 0.5 h [3]: 300 mg/kg; TD50 at 4 h [4]: 300 mg/kg |
| CCOC(=O)Nc1ccc(N2CCN(c3ncccn3)CC2)cc1 | 300 |  |  | inactive | 100 | inactive | Non-toxic | Non-toxic |  |  | Activity [11]: Toxic |
| CCOC(=O)Nc1ccc(N2CCN(C)CC2)cc1 |  |  | inactive | inactive |  | inactive | Non-toxic | Non-toxic | inactive |  |  |
| CCOC(=O)Nc1ccc(N2CCN(c3ccc(C(F)(F)F)cc3)CC2)cc1 |  |  |  |  | 100 | inactive |  |  | inactive | 300 | Activity [14]: Toxic; Activity [15]: Toxic |
| CCOC(=O)Nc1ccc(N2CCN(c3ccccn3)CC2)cc1 | 100 |  |  | inactive | 100 | inactive |  |  |  |  | TD50 at 0.5 h [3]: 100 mg/kg; TD50 at 4 h [4]: 100 mg/kg |
| CCC1(c2ccccc2)C(=O)NC(=O)NC1=O |  |  |  |  |  |  |  |  |  |  | Activity [16]: Active |
| CCOC(=O)Nc1ccc(N2CCN(c3ccc(C(C)=O)cc3)CC2)cc1 | 100 | 100 |  |  | 30 |  | Non-toxic | Non-toxic |  | 100 | Activity [17]: Active; Activity [18]: Active; Activity [19]: Active; Activity [20]: Active; Activity [21]: Active; Activity [22]: Active; Activity [23]: inactive |
| CCOC(=O)Nc1ccc(N2CCN(c3ccccc3)CC2)cc1 | 300 | 300 |  |  | 30 |  | Non-toxic | Non-toxic |  | 300 |  |
| CCOC(=O)Nc1ccc(N2CCN(c3ccc(Cl)cc3)CC2)cc1 | 300 | 100 |  |  | 100 |  |  |  |  | 100 | Activity [14]: Toxic |
| CCOC(=O)Nc1ccc(N2CCN(Cc3ccccc3)CC2)cc1 | 100 |  |  | inactive | 100 | inactive | Non-toxic | Non-toxic |  |  |  |
| CCOC(=O)Nc1ccc(N2CCN(c3ccc(OC)cc3)CC2)cc1 |  | 100 |  | inactive | 100 |  | Non-toxic | Non-toxic | inactive |  |  |
| CCOC(=O)Nc1ccc(N2CCN(CC)CC2)cc1 |  |  | inactive | inactive |  | inactive | Non-toxic | Non-toxic | inactive |  |  |
| NC(=O)N1c2ccccc2C=Cc2ccccc21 [CARBAMAZEPINE] | 100 | 300 |  |  | 30 |  |  |  |  | 100 | TD50 at 0.5 h [3]: 100 mg/kg; TD50 at 4 h [4]: 300 mg/kg |
| CCOC(=O)Nc1ccc(N2CCN(c3ccc(F)cc3)CC2)cc1 | 300 |  | inactive | inactive |  | inactive | Non-toxic | Non-toxic | inactive |  |  |
| O=C1NC(=O)C(c2ccccc2)(c2ccccc2)N1 [PHENYTOIN] | 30 |  |  | inactive | 30 | inactive |  |  |  |  |  |
| CCCC(CCC)C(=O)O [VALPROIC ACID] |  | 300 | inactive | inactive |  |  | Non-toxic | Non-toxic | inactive |  |  |
| CCC1(C)CC(=O)NC1=O (stereo not drawn) [ETHOSUXIMIDE] |  | 300 | inactive |  |  |  | Non-toxic | Non-toxic | inactive | 100 |  |
| CCOC(=O)Nc1ccc(N2CCN(c3ccc(C)cc3)CC2)cc1 | 100 |  |  |  | 30 | inactive |  |  |  | 100 | TD50 at 0.5 h [3]: 100 mg/kg; TD50 at 4 h [4]: 100 mg/kg; Activity [24]: Toxic |
| CCOC(=O)Nc1ccc(N2CCN(C(c3ccccc3)c3ccccc3)CC2)cc1 | 300 | 300 | inactive | inactive |  |  | Non-toxic | Non-toxic |  |  |  |
| CCOC(=O)Nc1ccc(N2CCN(Cc3ccc4c(c3)OCO4)CC2)cc1 |  |  | inactive |  |  | inactive | Non-toxic | Non-toxic | inactive | 300 | Activity [25]: Toxic |
| CCOC(=O)Nc1ccc(N2CCN(C(c3ccc(F)cc3)c3ccc(F)cc3)CC2)cc1 | 300 | 100 | inactive | inactive |  |  | Non-toxic | Non-toxic |  |  | Activity [26]: Toxic |
| CCOC(=O)Nc1ccc(N2CCN(c3ccncc3)CC2)cc1 | 300 |  |  | inactive | 100 | inactive |  |  |  |  | TD50 at 0.5 h [3]: 300 mg/kg; TD50 at 4 h [4]: 100 mg/kg; Activity [27]: Toxic |
| CCOC(=O)Nc1ccc(N2CCN(C(=O)c3ccco3)CC2)cc1 | 100 |  | inactive | inactive |  | inactive | Non-toxic | Non-toxic |  |  |  |
